Columns and labels:
Format in all cases: functional
SK-OV-3 = assay: Cytotoxicity against human SKOV3 cells assessed as cell growth at 10 uM; conditions: read-out: Activity
How it was run: (§1)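 NCI-60 screen: cells grown in RPMI 1640 with 5% FBS and 2 mM L-glutamine, plated at 5000–40,000 cells/well according to doubling time, and preincubated 24 h at 37 °C, 5% CO2. The single 10 µM dose (DMSO stock) was added, then incubated 48 h. Cells were TCA-fixed and stained with 0.4% SRB, read at 515 nm, and growth % calculated against time-zero and control plates.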

SNB-75 = assay: Cytotoxicity against human SNB75 cells assessed as cell growth at 10 uM; conditions: read-out: Activity; how it was run: as §1
SF-539 = assay: Cytotoxicity against human SF539 cells assessed as cell growth at 10 uM; conditions: read-out: Activity; how it was run: as §1
MOLT-4 = assay: Cytotoxicity against human MOLT4 cells assessed as cell growth at 10 uM; conditions: read-out: Activity; how it was run: as §1
UACC-257 = assay: Cytotoxicity against human UACC257 cells assessed as cell growth at 10 uM; conditions: read-out: Activity; how it was run: as §1
NCI-H226 = assay: Cytotoxicity against human NCI-H226 cells assessed as cell growth at 10 uM; conditions: read-out: Activity; how it was run: as §1
EKVX = assay: Cytotoxicity against human EKVX cells assessed as cell growth at 10 uM; conditions: read-out: Activity
How it was run: (§2)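 Single-dose NCI-60 screen at 10 µM. Cells were grown in RPMI 1640 with 5% FBS and 2 mM L-glutamine, then treated for 48 h at 37 °C. Protein was measured by SRB staining with absorbance at 515 nm. Percentage growth was recorded, and inhibition percentage was calculated as 100 minus growth percentage.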

NCI-H460 = assay: Cytotoxicity against human NCI-H460 cells assessed as cell growth at 10 uM; conditions: read-out: Activity; how it was run: as §1
HOP-92 = assay: Cytotoxicity against human HOP92 cells assessed as cell growth at 10 uM; conditions: read-out: Activity; how it was run: as §2
UACC-62 = assay: Cytotoxicity against human UACC62 cells assessed as cell growth at 10 uM; conditions: read-out: Activity; how it was run: as §1
SK-MEL-2 = assay: Cytotoxicity against human SK-MEL-2 cells assessed as cell growth at 10 uM; conditions: read-out: Activity; how it was run: as §1
A498 = assay: Cytotoxicity against human A498 cells assessed as cell growth at 10 uM; conditions: read-out: Activity; how it was run: as §2
HCT-116 = assay: Cytotoxicity against human HCT116 cells assessed as cell growth at 10 uM; conditions: read-out: Activity; how it was run: as §2
[1] = Growth inhibition of human NCI60 cells at 10 uM after 48 hrs by sulforhodamine B assay relative to control; conditions: NCI60, 48 h, read-out: GI
How it was run: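 Single-dose NCI screen at 10 µM across the 60-line panel, 48 h exposure at 37 °C after a 24 h preincubation. Adherent cells were fixed with cold TCA and stained with 0.4% SRB, and absorbance was read at 515 nm. Inhibition % was taken as 100 minus growth %, and the mean across all lines was reported.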

NCI-H522 = assay: Cytotoxicity against human NCI-H522 cells assessed as cell growth at 10 uM; conditions: read-out: Activity; how it was run: as §1
DU-145 = assay: Cytotoxicity against human DU145 cells assessed as cell growth at 10 uM; conditions: read-out: Activity; how it was run: as §2
MDA-MB-231 = assay: Cytotoxicity against human MDA-MB-231 cells assessed as cell growth at 10 uM; conditions: read-out: Activity; how it was run: as §1
PC-3 = assay: Cytotoxicity against human PC3 cells assessed as cell growth at 10 uM; conditions: read-out: Activity; how it was run: as §1
Malme-3M = assay: Cytotoxicity against human MALME-3M cells assessed as cell growth at 10 uM; conditions: read-out: Activity; how it was run: as §1
M14 = assay: Cytotoxicity against human M14 cells assessed as cell growth at 10 uM; conditions: read-out: Activity; how it was run: as §1
NCI-H322M = assay: Cytotoxicity against human NCI-H322M cells assessed as cell growth at 10 uM; conditions: read-out: Activity; how it was run: as §1
OVCAR-5 = assay: Cytotoxicity against human OVCAR5 cells assessed as cell growth at 10 uM; conditions: read-out: Activity; how it was run: as §1
OVCAR-3 = assay: Cytotoxicity against human OVCAR-3 cells assessed as cell growth at 10 uM; conditions: read-out: Activity; how it was run: as §1
SK-MEL-28 = assay: Cytotoxicity against human SK-MEL-28 cells assessed as cell growth at 10 uM; conditions: read-out: Activity; how it was run: as §1
[2] = Cytotoxicity against human Hs 578T cells assessed as cell growth at 10 uM; conditions: read-out: Activity; how it was run: as §2
[3] = Cytotoxicity against human […] cells assessed as cell growth at 10 uM; conditions: read-out: Activity; how it was run: as §1
TK-10 = assay: Cytotoxicity against human TK10 cells assessed as cell growth at 10 uM; conditions: read-out: Activity; how it was run: as §1
UO-31 = assay: Cytotoxicity against human UO31 cells assessed as cell growth at 10 uM; conditions: read-out: Activity; how it was run: as §1
NCI-H23 = assay: Cytotoxicity against human NCI-H23 cells assessed as cell growth at 10 uM; conditions: read-out: Activity; how it was run: as §1
HCT-15 = assay: Cytotoxicity against human HCT15 cells assessed as cell growth at 10 uM; conditions: read-out: Activity; how it was run: as §2
BT-549 = assay: Cytotoxicity against human BT549 cells assessed as cell growth at 10 uM; conditions: read-out: Activity; how it was run: as §2
NCI/ADR-RES = assay: Cytotoxicity against human NCI/ADR-RES cells assessed as cell growth at 10 uM; conditions: read-out: Activity; how it was run: as §1
U-251 = assay: Cytotoxicity against human U251 cells assessed as cell growth at 10 uM; conditions: read-out: Activity; how it was run: as §1
OVCAR-4 = assay: Cytotoxicity against human OVCAR4 cells assessed as cell growth at 10 uM; conditions: read-out: Activity; how it was run: as §1
A549 = assay: Cytotoxicity against human A549 cells assessed as cell growth at 10 uM; conditions: read-out: Activity; how it was run: as §2
SNB-19 = assay: Cytotoxicity against human SNB19 cells assessed as cell growth at 10 uM; conditions: read-out: Activity; how it was run: as §1
786-0 = assay: Cytotoxicity against human 786-0 cells assessed as cell growth at 10 uM; conditions: read-out: Activity; how it was run: as §2
K562 = assay: Cytotoxicity against human K562 cells assessed as cell growth at 10 uM; conditions: read-out: Activity; how it was run: as §2
HT-29 = assay: Cytotoxicity against human HT-29 cells assessed as cell growth at 10 uM; conditions: read-out: Activity; how it was run: as §2
MDA-MB-468 = assay: Cytotoxicity against human MDA-MB-468 cells assessed as cell growth at 10 uM; conditions: read-out: Activity; how it was run: as §1
SF-295 = assay: Cytotoxicity against human SF295 cells assessed as cell growth at 10 uM; conditions: read-out: Activity; how it was run: as §1
HOP-62 = assay: Cytotoxicity against human HOP62 cells assessed as cell growth at 10 uM; conditions: read-out: Activity; how it was run: as §2
SF-268 = assay: Cytotoxicity against human SF268 cells assessed as cell growth at 10 uM; conditions: read-out: Activity; how it was run: as §1
SN12C = assay: Cytotoxicity against human SN12C cells assessed as cell growth at 10 uM; conditions: read-out: Activity; how it was run: as §1
OVCAR-8 = assay: Cytotoxicity against human OVCAR8 cells assessed as cell growth at 10 uM; conditions: read-out: Activity; how it was run: as §1
SK-MEL-5 = assay: Cytotoxicity against human SK-MEL-5 cells assessed as cell growth at 10 uM; conditions: read-out: Activity; how it was run: as §1
SW-620 = assay: Cytotoxicity against human SW620 cells assessed as cell growth at 10 uM; conditions: read-out: Activity; how it was run: as §1
CCRF-CEM = assay: Cytotoxicity against human CCRF-CEM cells assessed as cell growth at 10 uM; conditions: read-out: Activity; how it was run: as §2
HCC 2998 = assay: Cytotoxicity against human HCC2998 cells assessed as cell growth at 10 uM; conditions: read-out: Activity; how it was run: as §2
LOX IMVI = assay: Cytotoxicity against human LOXIMVI cells assessed as cell growth at 10 uM; conditions: read-out: Activity; how it was run: as §1
ACHN = assay: Cytotoxicity against human ACHN cells assessed as cell growth at 10 uM; conditions: read-out: Activity; how it was run: as §2
HL-60(TB) = assay: Cytotoxicity against human HL-60(TB) cells assessed as cell growth at 10 uM; conditions: read-out: Activity
How it was run: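 NCI 60-cell panel screen at a single concentration of 10 µM. Cells are grown in RPMI 1640 with 5% FBS and 2 mM L-glutamine and read by SRB protein staining at 515 nm. Percent growth is measured relative to time-zero and untreated controls; inhibition % is 100 minus growth %.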

MDA-MB-435 = assay: Cytotoxicity against human MDA-MB-435 cells assessed as cell growth at 10 uM; conditions: read-out: Activity; how it was run: as §1
MCF7 = assay: Cytotoxicity against human MCF7 cells assessed as cell growth at 10 uM; conditions: read-out: Activity; how it was run: as §1
KM12 = assay: Cytotoxicity against human KM12 cells assessed as cell growth at 10 uM; conditions: read-out: Activity; how it was run: as §1
IGROV-1 = assay: Cytotoxicity against human IGROV1 cells assessed as cell growth at 10 uM; conditions: read-out: Activity; how it was run: as §2
RXF 393 = assay: Cytotoxicity against human RXF393 cells assessed as cell growth at 10 uM; conditions: read-out: Activity; how it was run: as §1
SR = assay: Cytotoxicity against human SR cells assessed as cell growth at 10 uM; conditions: read-out: Activity; how it was run: as §1
CAKI-1 = assay: Cytotoxicity against human Caki1 cells assessed as cell growth at 10 uM; conditions: read-out: Activity; how it was run: as §2
T47D = assay: Cytotoxicity against human T47D cells assessed as cell growth at 10 uM; conditions: read-out: Activity; how it was run: as §1
COLO 205 = assay: Cytotoxicity against human COLO205 cells assessed as cell growth at 10 uM; conditions: read-out: Activity; how it was run: as §2

## COc1cc(C)cc(-c2nn(CC#N)cc2-c2ccnc(-c3ccc(Oc4ccccc4)cc3)c2)c1
SK-OV-3
  growth at 10 µM: 95.4%
SNB-75
  growth at 10 µM: 74.4%
SF-539
  growth at 10 µM: 95.3%
MOLT-4
  growth at 10 µM: 73.7%
UACC-257
  growth at 10 µM: 91.6%
NCI-H226
  growth at 10 µM: 66.5%
EKVX
  growth at 10 µM: 98.2%
NCI-H460
  growth at 10 µM: 106%
HOP-92
  growth at 10 µM: 85.5%
UACC-62
  growth at 10 µM: 65.8%
SK-MEL-2
  growth at 10 µM: 85.2%
A498
  growth at 10 µM: 85.3%
HCT-116
  growth at 10 µM: 81.8%
[1]
  inhibition of growth at 10 µM: 13.5%
NCI-H522
  growth at 10 µM: 72.5%
DU-145
  growth at 10 µM: 105%
MDA-MB-231
  growth at 10 µM: 88.6%
PC-3
  growth at 10 µM: 91.9%
Malme-3M
  growth at 10 µM: 112%
M14
  growth at 10 µM: 102%
NCI-H322M
  growth at 10 µM: 96.3%
OVCAR-5
  growth at 10 µM: 90.2%
OVCAR-3
  growth at 10 µM: 109%
SK-MEL-28
  growth at 10 µM: 104%
[2]
  growth at 10 µM: 94.3%
[3]
  growth at 10 µM: 83%
TK-10
  growth at 10 µM: 88.6%
UO-31
  growth at 10 µM: 84.8%
NCI-H23
  growth at 10 µM: 88.3%
HCT-15
  growth at 10 µM: 71%
BT-549
  growth at 10 µM: 96.3%
NCI/ADR-RES
  growth at 10 µM: 80.3%
U-251
  growth at 10 µM: 88.4%
OVCAR-4
  growth at 10 µM: 82.9%
A549
  growth at 10 µM: 85.8%
SNB-19
  growth at 10 µM: 88.5%
786-0
  growth at 10 µM: 95%
K562
  growth at 10 µM: 88%
HT-29
  growth at 10 µM: 73.9%
MDA-MB-468
  growth at 10 µM: 23.6%
SF-295
  growth at 10 µM: 95.1%
HOP-62
  growth at 10 µM: 96.1%
SF-268
  growth at 10 µM: 96.9%
SN12C
  growth at 10 µM: 84.8%
OVCAR-8
  growth at 10 µM: 84.4%
SK-MEL-5
  growth at 10 µM: 53.8%
SW-620
  growth at 10 µM: 98.6%
CCRF-CEM
  growth at 10 µM: 91.3%
HCC 2998
  growth at 10 µM: 93.9%
LOX IMVI
  growth at 10 µM: 98%
ACHN
  growth at 10 µM: 85.4%
HL-60(TB)
  growth at 10 µM: 91.2%
MDA-MB-435
  growth at 10 µM: 98.1%
MCF7
  growth at 10 µM: 72.1%
KM12
  growth at 10 µM: 100%
IGROV-1
  growth at 10 µM: 94.9%
RXF 393
  growth at 10 µM: 64.2%
SR
  growth at 10 µM: 95.8%
CAKI-1
  growth at 10 µM: 78.7%
T47D
  growth at 10 µM: 20.1%
COLO 205
  growth at 10 µM: 98.6%

Reference: ChEMBL document CHEMBL1165950, “Design and synthesis of new potent anticancer pyrazoles with high FLT3 kinase inhibitory selectivity” (Bioorg Med Chem, 2010)
